Data: publication PMC9058365 (RSC Advances, 2020)

Legend:
[1] = tested on: New Zealand albino rabbits; experiment: In vivo tolerance study; settings: rabbit eye, scale 0-3, n = 3
Procedure, shortened: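 Male New Zealand albino rabbits (1.5–2.0 kg) free of ocular inflammation, housed at 25 ± 2 °C, 75% RH, 12:12 h light cycle. Nine animals were split into three groups of three. […] Macroscopic signs were graded at 0.5, 4.0 and 16.0 h, and scores were summed into an overall irritation index.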

Pharmacokinetic study = assay type: in vivo; settings: rabbit plasma, n = 3; for T max: 5 IU kg^−1, HPLC; for AUC0–12: 5 IU kg^−1, trapezoidal method, mean ± SD
[2] = tested on: diabetic rabbits (streptozotocin); experiment: In vivo anti-diabetic study; parameters: species or system rabbit; settings: at 4 h, subcutaneous injection, n = 3
Procedure, shortened: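 Male New Zealand albino rabbits (1.5–2.0 kg) made diabetic by intravenous streptozotocin (65 mg kg−1, in citrate buffer pH 5.0) given in the evening for three days. Baseline blood glucose was taken on day 1 after overnight fasting. Blood glucose was followed over time and expressed as % of initial level, n = 3 per group.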

[3] = rabbits, administered topically via ocular route; ref 25 (Yamamoto et al., 1989); cited from earlier work
[4] = 0.5 h after single instillation of 50 μl
[5] = 4.0 h after single instillation of 50 μl
[6] = 16.0 h after single instillation of 50 μl

Question: Which Conjunctiva grade [1, 4] does the source give for Insulin [Plain insulin solution] here?
Answer: 0

Question: And the Cornea grade [1, 4]?
Answer: 0

Question: What about the Discharge grade [1, 4] of the same substance?
Answer: 0

Question: And the Lids grade [1, 4]?
Answer: 0

Question: And the Conjunctiva grade [1, 5]?
Answer: 0

Question: And the Cornea grade [1, 5]?
Answer: 0

Question: What about the Discharge grade [1, 5] of the same substance?
Answer: 1

Question: And the Discomfort grade [1, 5]?
Answer: 0

Question: What about the Lids grade [1, 5] of the same substance?
Answer: 0

Question: And the Conjunctiva grade [1, 6]?
Answer: 0

Question: And the Cornea grade [1, 6]?
Answer: 0

Question: And the Discharge grade [1, 6]?
Answer: 0

Question: And the Discomfort grade [1, 6]?
Answer: 0

Question: What about the Lids grade [1, 6] of the same substance?
Answer: 0

Question: What about the T max (Pharmacokinetic study; ocular instillation) of the same substance?
Answer: 19.8 min

Question: And the “AUC0–12” value (Pharmacokinetic study; ocular instillation)?
Answer: 1870 ± 1700 ng·h/mL

Question: Which “drop in blood glucose level” value [2] does the source give for “Subcutaneous insulin injection: subcutaneous injection of human insulin solution” here?
Answer: 71.08 ± 3.24

Question: What about the T max (Pharmacokinetic study; subcutaneous injection) of the same substance?
Answer: 30 min

Question: And the “AUC0–12” value (Pharmacokinetic study; subcutaneous injection)?
Answer: 197380 ± 2760 ng·h/mL

Question: Which bioavailability [3] does the source give for insulin here?
Answer: less than 1%
